Bioassay records deposited in PubChem BioAssay by Johns Hopkins Ion Channel Center.
hERG rescue: shields human hERG channel from block by proarrhythmic agents; Q12809; activation (rescue from dofetilide block), less the hit threshold, % at 10 µM; CHO-hERG, FluxOR thallium flux, dofetilide IC70 present; 0.51% of 310,000 active;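 active = activation above the mean of controls blocked by dofetilide plus 5 SD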;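 also: thallium influx through hERG after potassium depolarization seen as dye fluorescence rise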
Target sequence (Q12809 whole entry, looked up): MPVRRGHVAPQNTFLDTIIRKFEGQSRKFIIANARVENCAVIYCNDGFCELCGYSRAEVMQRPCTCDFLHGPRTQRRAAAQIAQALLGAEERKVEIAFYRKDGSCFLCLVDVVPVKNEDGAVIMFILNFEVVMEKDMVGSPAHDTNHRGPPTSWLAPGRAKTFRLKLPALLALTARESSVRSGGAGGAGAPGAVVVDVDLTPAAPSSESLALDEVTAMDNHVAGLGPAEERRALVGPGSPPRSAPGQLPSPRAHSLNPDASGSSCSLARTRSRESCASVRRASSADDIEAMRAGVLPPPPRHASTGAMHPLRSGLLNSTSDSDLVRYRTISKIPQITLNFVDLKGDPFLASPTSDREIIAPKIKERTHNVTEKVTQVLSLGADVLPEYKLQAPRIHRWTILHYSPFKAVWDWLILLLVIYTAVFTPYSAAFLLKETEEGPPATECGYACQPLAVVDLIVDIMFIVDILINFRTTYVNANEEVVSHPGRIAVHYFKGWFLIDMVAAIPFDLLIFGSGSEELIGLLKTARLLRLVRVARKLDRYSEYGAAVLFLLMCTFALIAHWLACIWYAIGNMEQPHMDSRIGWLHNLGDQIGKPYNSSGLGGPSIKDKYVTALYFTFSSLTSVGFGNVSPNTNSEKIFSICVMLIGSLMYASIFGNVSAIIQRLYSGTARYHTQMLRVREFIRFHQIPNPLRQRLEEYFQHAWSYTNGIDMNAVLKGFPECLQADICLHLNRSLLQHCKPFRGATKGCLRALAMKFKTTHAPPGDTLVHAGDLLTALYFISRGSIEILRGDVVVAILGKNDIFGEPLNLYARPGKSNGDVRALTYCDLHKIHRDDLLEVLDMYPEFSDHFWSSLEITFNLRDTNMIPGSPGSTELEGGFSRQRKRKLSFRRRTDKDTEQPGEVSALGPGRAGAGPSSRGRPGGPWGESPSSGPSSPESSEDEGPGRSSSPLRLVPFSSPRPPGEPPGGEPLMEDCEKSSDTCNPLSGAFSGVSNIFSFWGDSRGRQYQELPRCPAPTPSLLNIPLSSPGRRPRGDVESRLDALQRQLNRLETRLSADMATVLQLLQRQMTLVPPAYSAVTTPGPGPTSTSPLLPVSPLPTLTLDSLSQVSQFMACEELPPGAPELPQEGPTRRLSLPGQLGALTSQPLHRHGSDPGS
KCNK3 inh: human KCNK3 channel inhibition, primary screen; O14649; CHO-KCNK3 thallium flux, FluxOR fluorescence; active compounds read low; B-score at 10 µM; 0.84% of 340,000 active; AID 602410;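 active = B-score under library mean minus 4 SD, starting fluorescence ratio at most library mean plus 5 SD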;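 also: more negative B-score means stronger inhibition of thallium flux through KCNK3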
KCNQ1 block: human KCNQ1 channel inhibition | CHO-K1 KCNQ1, FluxOR thallium flux fluorescence; active compounds read high | B-score at 10 µM | 1.3% of 310,000 active | AID 2642;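 active = compounds whose thallium flux B-score, printed positive for inhibition, exceeds three library SD while starting fluorescence stays within three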;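 also: channel opened by potassium depolarization with thallium stimulus after 20 min compound exposure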
KCNQ1 pot: potentiators or activators of human KCNQ1 potassium channel | P51787 | CHO-K1 KCNQ1, thallium flux FluxOR fluorescence; active compounds read high | B-score at 10 µM | 0.35% of 310,000 active | AID 2648;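 active = fluorescence ratio B-score, a plate-corrected score, at least three library SD, with initial intensity B-score within 5 SD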
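Schedule – 37 °C overnight plating, 90-min dark dye load, 20-min compound pretreatment · System – stable KCNQ1 CHO-K1 line · Probe or stimulus – thallium- and potassium-containing depolarizing buffer · Measured by – kinetic FluxOR fluorescence, 10 s baseline plus 110 s post-stimulus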
KCNK9 inh: inhibitors of human KCNK9 two-pore domain potassium channel | Q9NPC2 | HEK293 KCNK9, FluxOR thallium flux fluorescence; active compounds read low | B-score at 10 µM | 1.2% of 310,000 active | AID 488922;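 active = ratio B-score over 3 SD below the library mean, with starting fluorescence within 5 SD of its mean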;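 also: negative B-score means less thallium flux so channel inhibition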
KCNK3 confirm: human KCNK3 channel inhibition, confirmation assay. shares compounds with KCNK3 inh. CHO-KCNK3 thallium flux, FluxOR fluorescence; 0% buffer, 100% carvedilol maximal block. ratio percent of control, % at 10 µM. 99% of 2,400 active;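 active = ratio percent of control, averaged over triplicates, above buffer control mean plus 5 SD, cut at about 64% in these data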;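 also: ratio is the fluorescence rise from min to max over baseline after thallium stimulus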
KCNK3 noninduced: KCNK3 inhibitor counter-screen hit in non-induced cells; shares compounds with KCNK3 inh; non-induced KCNK3 parental cells, FluxOR thallium flux; active compounds read low; thallium flux ratio (lower = more inhibition) at 10 µM; 40% of 2,400 active;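 active = thallium flux ratio, averaged over three wells, more than 5 SD below the buffer control mean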;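 also: host cells are CHO cells without KCNK3 induction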
Numbers stand for hits; i = inactive; nt = no result shown. Most compounds without a hit are left out; they make up all but 3.1% or so of the library.

SMILES	hERG rescue	KCNK3 inh	KCNQ1 block	KCNQ1 pot	KCNK9 inh	KCNK3 confirm	KCNK3 noninduced
O=C(Nc1cccc([N+](=O)[O-])c1)C12CC3CC(C1)CC(n1cnc([N+](=O)[O-])n1)(C3)C2	i	i	i	i	i	nt	nt
CCOCCCN(C)C1CCN(S(=O)(=O)c2csc(C(N)=O)c2)CC1	i	i	i	i	i	nt	nt
C[N+](C)(C)CC/C=C1/c2ccccc2CSc2ccccc21	i	i	i	i	i	nt	nt
Cc1nn(CC(=O)NC(=O)NC2CCCCC2C)c(=O)c(C#N)c1C (stereo not drawn)	i	i	i	i	i	nt	nt
CCc1ccc(NC(=O)CSc2nc3ccccc3nc2N2CCCCC2)cc1	i	i	i	i	i	nt	nt
COc1ccc(C(=O)Nc2cccc(NC(=O)c3cccs3)c2)cc1	i	i	i	i	i	nt	nt
C=CCn1c(SCC(=O)c2cccs2)nc2sc(C)c(C)c2c1=O	i	-9.5	i	i	i	115	0.15
Cc1c(Cl)cccc1NC(=O)CNC(=O)CCCc1nc2ccccc2c(=O)[nH]1	nt	i	nt	nt	nt	nt	nt
COc1ccc(OC)c(S(=O)(=O)ON2C(=O)c3ccccc3C2=O)c1	i	i	i	i	i	nt	nt
CC(=O)C1=C(C)NC(SCC(=O)c2ccc(Cl)c(Cl)c2)=C(C#N)C1c1ccco1 (stereo not drawn)	i	-11	i	i	-7.8	125	0.16
Cc1ccc(-c2csc3ncnc(N4CCN(Cc5ccccc5)CC4)c23)cc1	i	-11	i	i	i	119	i
C=CCn1c(SCc2csc(C)n2)nc2sc3c(c2c1=O)CCCC3	i	-8.9	i	i	i	122	0.14
CCOC(=O)N1CCC(N2Cc3cccc(C(=O)NC(C)c4ccc5c(c4)OCCO5)c3C2=O)CC1 (stereo not drawn)	i	-13	i	i	i	101	i
O=C(NC12CC3CC(CC(C3)C1)C2)N1CCN(c2nc(-c3ccccc3)cs2)CC1	i	i	i	i	-6.7	104	i
Cc1cc2oc(=O)cc(CN(C)Cc3ccccc3F)c2cc1Cl	i	-12	i	i	i	118	0.14
Cn1c(SCc2ccccc2Br)nc2ccccc2c1=O	i	-9	i	i	i	134	i
O=C(Nc1ccccc1Cl)N1CCCN(c2nc(-c3ccccc3)ns2)CC1	i	-12	i	i	-7	112	i
Cc1ccc(NC(=O)c2cc(C)nc3ccccc23)c(Br)c1	i	-10	i	i	-8	94	i
CN(CCc1ccccc1)C(=O)c1ccc(NC(=O)Cc2ccc(NC(=O)C3CCCN(C(=O)C4CCCC4)C3)cc2)cc1 (stereo not drawn)	nt	i	nt	nt	nt	nt	nt
O=c1cc(-c2ccccc2Cl)oc2ccc([N+](=O)[O-])c(O)c12	i	i	i	i	i	nt	nt
Cc1cccc(C)c1OCC(=O)Nc1ccccc1N1CCCCC1	i	-9.3	i	i	-7.6	114	i
Cc1cc(N2CCCC2)c(F)cc1/C=C\[N+](=O)[O-]	i	-10	i	i	i	128	0.099
CCN1CC=C2C(C#N)=C(N)C(C#N)(C#N)C(CCc3ccccc3)C2C1 (stereo not drawn)	nt	i	nt	nt	nt	nt	nt
CCC(CC)NC(=O)COn1nnc2ccc(S(=O)(=O)N3CCOCC3)cc21	i	i	i	i	i	nt	nt
O=C(NNC(=S)NC(=O)c1cccc([N+](=O)[O-])c1)c1ccc(Br)cc1	i	i	i	i	i	nt	nt
SMILES	hERG rescue	KCNK3 inh	KCNQ1 block	KCNQ1 pot	KCNK9 inh	KCNK3 confirm	KCNK3 noninduced
C=CCc1cccc(/C=N/NC(=O)c2ccccc2OC)c1O	i	-9.5	i	i	-7.7	94	i
Cc1ccc(/C=C2\SC(=S)N(C3CCS(=O)(=O)C3)C2=O)o1 (stereo not drawn)	i	i	i	i	i	nt	nt
COc1ccc(C(C)=O)cc1COc1ccc(F)cc1	i	-9.2	i	i	i	115	i
CCC(C(=O)Nc1cc(F)ccc1F)n1nc(C)c2c(C)n(-c3ccc(C)cc3)nc2c1=O (stereo not drawn)	i	i	i	i	i	nt	nt
O=C(Nc1cccc(NC(=O)c2ccccc2Cl)c1)c1ccco1	i	-8.7	i	i	i	98	i
COc1cccc2sc3cc(NCc4ccc(C)o4)ccc3c(=O)c12	nt	i	nt	nt	nt	nt	nt
CCCCCCCCC(=O)Nc1cc(C)ccc1OC	i	-11	i	i	i	103	i
O=C(N/N=C/c1ccc(F)cc1)c1cccc(NC(=O)c2ccccc2Cl)c1	i	i	i	i	i	nt	nt
Cc1ccc(NC(=O)C(=O)c2c(-c3ccccc3)cc3ccccn23)cc1S(=O)(=O)N1CCOCC1	i	-10	i	i	i	113	i
COCCN(C(=O)c1ccco1)c1nc(-c2ccccc2)cs1	i	-10	i	i	i	92	0.15
O=C(Cc1cccc(NC(=O)C2CCCN(C(=O)C3CC3)C2)c1)Nc1cccc(C(=O)N2CCOCC2)c1 (stereo not drawn)	nt	i	nt	nt	nt	nt	nt
Cc1ccc(S(=O)(=O)N2c3ccccc3OCC2C(C)(C)C)cc1 (stereo not drawn)	i	i	i	i	i	nt	nt
CC(C)(C)n1cnc2cc(NC(=O)c3ccc(Cl)cc3)ccc21	i	i	i	i	i	nt	nt
Cc1cccc(NC(=O)CSCC(=O)Nc2ccccc2N2CCCC2)c1	i	-9.6	i	i	i	87	i
O=C(Nc1ccc2c(c1)Cc1ccccc1-2)c1ccccc1F	i	i	i	i	i	nt	nt
COc1ccc(OC)c(C2=NS(=O)(=O)N(C)C(C(=O)Nc3cccc(C(C)=O)c3)=C2)c1	i	-8.8	i	i	i	122	0.15
CCOc1ccc(C(=O)Nc2nnn(CC)n2)cc1	i	i	i	i	i	nt	nt
Cc1cccn2c(=O)c(/C=C(\C#N)C(N)=O)c(N3CCN(c4cccc(Cl)c4)CC3)nc12	i	-10	i	i	-7.2	102	i
C(=NN=C(NN=Cc1cccs1)NN=Cc1cccs1)c1cccs1	nt	-15	nt	nt	nt	123	i
O=C(COc1cccc2ccccc12)N1c2ccccc2CCc2ccccc21	i	-13	i	i	i	120	0.15
O=C(N/N=C/c1cc([N+](=O)[O-])ccc1N1CCCCCC1)c1ccccn1	i	i	i	i	i	nt	nt
COc1ccc(OC)c(-c2csc(NC(=O)Cc3ccc(F)cc3)n2)c1	i	-11	i	i	i	114	i
COc1ccccc1S(=O)(=O)N1CCN(S(=O)(=O)c2ccccc2C#N)CC1	i	i	i	i	i	nt	nt
CCOC(=O)c1ccc(NC(=O)CSc2nnc(CCc3ccc(C)o3)n2-c2ccccc2)cc1	i	-17	i	i	i	90	i
COc1ccccc1OCCn1nnc2ccccc21	i	i	i	i	i	nt	nt
